Assay results: ChEMBL document CHEMBL4610003 (Bioorg Med Chem, 2020)
≈ marks a conversion by molar mass, not a printed value.

Key:
[1] = Protein binding in human plasma; type: ADME, cell-free; settings: read-out: PPB
hERG (KCNH2) [2] = target: T1, hERG (KCNH2) (Homo sapiens, UniProt Q12809); assay: Inhibition of human ERG at 3 uM relative to control
[3] = system: Mycobacterium tuberculosis; assay: Antimycobacterial activity against Mycobacterium tuberculosis H37Rv assessed as bacterial growth inhibition incubated for 10 days under anerobic condition followed by incubation under ambient gaseous condition for […] by low oxygen recovery assay; type: functional
Summary of the method: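 Read-out is MIC90, the lowest concentration giving 90% growth inhibition of M.tb H37Rv, in µg/mL. Bacteria were held under non-replicating, low-oxygen conditions (LORA).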

[4] = system: Mycobacterium tuberculosis; assay: Antimycobacterial activity against Mycobacterium tuberculosis H37Rv assessed as bacterial growth inhibition under replicating, aerobic condition by microplate Alamar blue assay; type: functional
Summary of the method: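 Read-out is MIC90, the lowest concentration giving 90% growth inhibition of M.tb H37Rv, in µg/mL. Bacteria were grown under aerobic, replicating conditions (MABA).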

[5] = Intrinsic clearance in human liver microsomes assessed per mg protein; type: ADME, Microsome; settings: read-out: CLH
Summary of the method: (§1)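 Clearance of compound by human or mouse liver microsomes, expressed as µL/min/mg protein.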

hERG (KCNH2) [6] = target: T1, hERG (KCNH2); assay: Inhibition of human ERG at 10 uM relative to control
Vero = assay: Cytotoxicity against African green monkey Vero cells assessed as reduction in cell viability incubated for 72 hrs by […] assay; type: cell-based; settings: Chlorocebus sabaeus
[7] = Apparent volume of distribution during terminal phase in CD-1 mouse at 2 to 3 mg/kg, iv administered as single bolus dose; type: ADME, organism-based; settings: in vivo
Summary of the method: (§2)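 Male CD-1 mice received a single intravenous bolus at 2–3 mg/kg. Reported values are IV clearance and the apparent volume of distribution during the terminal phase, in L/kg.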

[8] = Clearance in CD-1 mouse at 2 to 3 mg/kg, iv administered as single bolus dose; type: ADME, organism-based; settings: in vivo; summary of the method: as §2
[9] = AUC (0 to infinity) in CD-1 mouse at 10 mg/kg, po via gavage administered as single dose; type: ADME, organism-based; parameters: dose 10 mg/kg, route oral, time infinity; settings: in vivo
Summary of the method: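 Male CD-1 mice given a single 10 mg/kg dose by oral gavage. Exposure is reported as area under the curve from 0 to infinity in µg*h/mL.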

[10] = Intrinsic clearance in mouse liver microsomes assessed per mg protein; type: ADME, Microsome; settings: read-out: CLH; summary of the method: as §1
[11] = target: Voltage-gated inwardly rectifying potassium channel KCNH2 (Homo sapiens, UniProt Q12809); assay: Inhibition of human ERG
[12] = Oral bioavailability in CD-1 mouse at 10 mg/kg administered via gavage as single dose; type: ADME, organism-based; settings: in vivo

Sequence of Voltage-gated inwardly rectifying potassium channel KCNH2 (Q12809 whole entry): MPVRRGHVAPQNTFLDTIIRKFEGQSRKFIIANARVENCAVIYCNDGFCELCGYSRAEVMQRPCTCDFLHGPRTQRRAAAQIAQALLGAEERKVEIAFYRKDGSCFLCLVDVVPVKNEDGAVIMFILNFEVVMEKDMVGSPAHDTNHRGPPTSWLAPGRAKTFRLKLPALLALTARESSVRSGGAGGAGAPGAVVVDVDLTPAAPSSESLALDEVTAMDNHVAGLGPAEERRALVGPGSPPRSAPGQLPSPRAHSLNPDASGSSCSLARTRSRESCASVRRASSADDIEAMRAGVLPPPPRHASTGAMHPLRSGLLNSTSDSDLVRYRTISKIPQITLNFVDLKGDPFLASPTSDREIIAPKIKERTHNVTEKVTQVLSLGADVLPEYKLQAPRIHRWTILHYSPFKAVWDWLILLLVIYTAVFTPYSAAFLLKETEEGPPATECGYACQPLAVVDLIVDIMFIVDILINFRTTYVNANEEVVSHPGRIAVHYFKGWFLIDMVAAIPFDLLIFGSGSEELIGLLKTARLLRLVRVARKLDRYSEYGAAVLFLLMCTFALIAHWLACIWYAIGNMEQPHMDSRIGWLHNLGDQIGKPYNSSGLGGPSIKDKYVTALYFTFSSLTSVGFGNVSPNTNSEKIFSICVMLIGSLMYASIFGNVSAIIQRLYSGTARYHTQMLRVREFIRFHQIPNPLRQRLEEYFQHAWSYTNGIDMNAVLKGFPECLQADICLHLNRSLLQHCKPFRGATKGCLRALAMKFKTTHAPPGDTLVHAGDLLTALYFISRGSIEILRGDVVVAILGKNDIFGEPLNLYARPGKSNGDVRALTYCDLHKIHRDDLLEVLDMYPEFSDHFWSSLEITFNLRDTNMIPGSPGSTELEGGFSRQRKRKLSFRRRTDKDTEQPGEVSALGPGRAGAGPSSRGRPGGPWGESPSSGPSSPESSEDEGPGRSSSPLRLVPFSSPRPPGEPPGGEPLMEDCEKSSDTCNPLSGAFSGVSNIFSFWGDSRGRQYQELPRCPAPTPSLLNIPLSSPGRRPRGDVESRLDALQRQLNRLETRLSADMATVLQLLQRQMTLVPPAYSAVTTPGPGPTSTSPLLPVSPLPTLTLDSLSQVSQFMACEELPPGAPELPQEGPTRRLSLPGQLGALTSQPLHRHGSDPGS
T1 sequence (Q12809 whole entry): as above

| SMILES | fraction unbound [1] | inhibition at 3 µM (hERG (KCNH2) [2]) | MIC90 [3] | MIC90 [4] | microsomal CLint [5] | inhibition at 10 µM (hERG (KCNH2) [6]) | IC50 (Vero) | Vz/F [7] | clearance [8] | AUC(0-inf) [9] | microsomal CLint [10] | IC50 [11] | bioavailability [12] |
| --- | --- | --- | --- | --- | --- | --- | --- | --- | --- | --- | --- | --- | --- |
| COc1cc([C@](O)(CCN(C)C)[C@@H](c2cc3cc(Br)ccc3nc2OC)c2cc(OC)nc(OC)c2OC)cc(OC)n1 (racemic) [TBAJ-876] | < 0.005 |  |  |  |  |  |  |  |  |  |  |  |  |
| CCSc1cc([C@](O)(CCN(C)C)[C@H](c2cccc(C)c2)c2cc3cc(Br)ccc3nc2OC)cc(N(C)C)n1 (racemic) |  | 23% | 0.12 µg/mL (≈ 0.192 µM) | 0.14 µg/mL (≈ 0.224 µM) |  |  |  |  |  |  |  |  |  |
| COc1nc2ccc(Br)cc2cc1[C@@H](c1cccc(C)c1F)[C@@](O)(CCN(C)C)c1cc(SC)nc(SC)c1 (racemic) |  | 13% | 0.06 µg/mL (≈ 0.0951 µM) | < 0.004 µg/mL |  |  |  |  |  |  |  |  |  |
| COc1cc([C@](O)(CCN(C)C)[C@@H](c2cc3cc(Br)ccc3nc2OC)c2cccc(OC)c2F)cc(OC)n1 (racemic) [TBAJ-587] | < 0.005 |  | 0.01 µg/mL (≈ 0.0163 µM) |  | 2.2 µL/min/mg |  |  |  |  |  |  |  |  |
| COc1cc([C@](O)(CCN(C)C)[C@@H](c2cc3cc(Br)ccc3nc2OC)c2cccc(C)c2F)cc(OC(F)F)n1 (racemic) |  |  | 0.03 µg/mL (≈ 0.0473 µM) | 0.01 µg/mL (≈ 0.0158 µM) |  | 3% |  |  |  |  |  |  |  |
| COc1cc([C@](O)(CCN(C)C)[C@@H](c2cc3cc(Br)ccc3nc2OC)c2ccnc(OC)c2OC)cc(OC(C)C)n1 (racemic) |  |  | < 0.01 µg/mL | < 0.01 µg/mL | 6.4 µL/min/mg |  | > 10 µg/mL | 19 L/kg | 6.8 mL/min/kg | 5600 ng·h/mL | 6.7 µL/min/mg | 17 µM | 22% |
| COc1cc([C@](O)(CCN(C)C)[C@@H](c2cc3cc(Br)ccc3nc2OC)c2cccc(OC)c2F)cc(SC)n1 (racemic) |  |  | < 0.02 µg/mL | < 0.02 µg/mL | 4.8 µL/min/mg |  | > 10 µg/mL | 32 L/kg | 13 mL/min/kg | 4600 ng·h/mL | 20 µL/min/mg | > 30 µM | 31% |
| COc1cc([C@](O)(CCN(C)C)[C@@H](c2cc3cc(Br)ccc3nc2OC)c2ccnc(OC)c2OC)cc(OC(F)F)n1 (racemic) |  |  | < 0.004 µg/mL | < 0.004 µg/mL | 2.1 µL/min/mg |  | > 10 µg/mL | 27 L/kg | 8.7 mL/min/kg | 9800 ng·h/mL | 4.9 µL/min/mg | > 10 µM | 50% |
| COc1cc([C@](O)(CCN(C)C)[C@@H](c2cc3cc(Br)ccc3nc2OC)c2ccnc(OC)c2OC)cc(OC2CCC2)n1 (racemic) |  |  | 0.01 µg/mL (≈ 0.015 µM) | < 0.004 µg/mL | 2.5 µL/min/mg |  | > 10 µg/mL | 33 L/kg | 11 mL/min/kg | 8400 ng·h/mL | 4.6 µL/min/mg | > 10 µM | 56% |
| CCSc1cc([C@](O)(CCN(C)C)[C@@H](c2cc3cc(C#N)ccc3nc2OC)c2cccc(OC)c2F)cc(SCC)n1 (racemic) |  |  | 0.2 µg/mL (≈ 0.322 µM) | 0.1 µg/mL (≈ 0.161 µM) | 17 µL/min/mg |  | > 10 µg/mL | 93 L/kg | 29 mL/min/kg | 1400 ng·h/mL | 27 µL/min/mg | > 10 µM | 24% |
| CCSc1cc([C@](O)(CCN(C)C)[C@H](c2ccccc2)c2cc3cc(Br)ccc3nc2OC)cc(SCC)n1 (racemic) |  |  | 0.05 µg/mL (≈ 0.0798 µM) | 0.02 µg/mL (≈ 0.0319 µM) | 2.3 µL/min/mg |  | > 10 µg/mL | 30 L/kg | 11 mL/min/kg | 4000 ng·h/mL | 17 µL/min/mg | > 30 µM | 24% |
| CCOc1cc([C@](O)(CCN(C)C)[C@@H](c2cc3cc(Br)ccc3nc2OC)c2c(OC)cncc2OC)cc(OC(C)C)n1 (racemic) |  |  | < 0.02 µg/mL | < 0.02 µg/mL | 1.1 µL/min/mg |  | > 10 µg/mL | 20 L/kg | 2.7 mL/min/kg | 33000 ng·h/mL | 2.3 µL/min/mg | > 10 µM | 58% |
| CCSc1cc([C@](O)(CCN(C)C)[C@H](c2cccc(C)c2)c2cc3cc(C#N)ccc3nc2OC)cc(N(C)C)n1 (racemic) |  | 51% | 0.17 µg/mL (≈ 0.298 µM) | 0.12 µg/mL (≈ 0.211 µM) |  |  |  |  |  |  |  |  |  |
| COc1nc2ccc(Br)cc2cc1[C@@H](c1ccccc1)[C@@](O)(CCN(C)C)c1cccc2ccccc12 [BEDAQUILINE] | < 0.005 |  | 0.06 µg/mL (≈ 0.108 µM) | 0.03 µg/mL (≈ 0.054 µM) |  |  |  |  |  | 17400 ng·h/mL |  |  |  |
| CCSc1cc([C@](O)(CCN(C)C)[C@@H](c2cc3cc(Br)ccc3nc2OC)c2cccc3c2OCO3)cc(SCC)n1 (racemic) |  |  | 0.06 µg/mL (≈ 0.0895 µM) | 0.01 µg/mL (≈ 0.0149 µM) | 9.5 µL/min/mg |  | > 10 µg/mL | 9.4 L/kg | 3.4 mL/min/kg | 5500 ng·h/mL | 12 µL/min/mg | > 10 µM | 11% |
